Measured values as given in ChEMBL document CHEMBL1148651, “Potent antitumor 9-anilinoacridines and acridines bearing an alkylating N-mustard residue on the acridine chromophore: synthesis and biological activity” (J Med Chem, 2006).
pIC50: −log10 of the molar value.

Columns and labels:
[1] = system: MX1; test: Antitumor activity against human MX1 cell line xenografted in nude mouse at 2 mg/kg, iv after 14 days; assay type: functional
Outline: (§1)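 Nude mice were implanted subcutaneously with MX-1 tumour tissue (50 µg) on day 0. Doses were given iv via the tail vein every 2 or 3 days (Q2D or Q3D schedules) in 20 µL DMSO plus 180 µL saline. Tumour volume was measured by caliper (length × width × height). Result is T/C (%) on the stated day.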

[2] = system: Mus musculus; test: Toxicity against nude mouse xenografted with human MX1 cell line assessed as weight loss at 2 mg/kg, iv after 14 days; assay type: functional
Outline: (§2)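 MX-1 xenograft nude mice were implanted with 50 µg tissue subcutaneously on day 0. They were treated iv by tail vein every 2 or 3 days in 20 µL DMSO plus 180 µL saline. Toxicity is the maximum body weight loss (%) relative to initial pretreatment body weight, on the day indicated.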

[3] = system: CCRF-CEM; test: Antiproliferative activity against human vinblastine resistant CCRF-CEM cell line; assay type: functional, cell-based
Outline: (§3)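 Leukemic CCRF-CEM parent and resistant sublines were exposed for 72 h, then given phenazine methosulfate-XTT at 37 °C for 6 h. Absorbance was read at 450 and 630 nm. Six or seven concentrations were tested in duplicate, and IC50 came from median-effect plot analysis. Resistance fold is relative to the parent CCRF-CEM IC50.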

[4] = system: CCRF-CEM; test: Antiproliferative activity against human CCRF-CEM cell line; assay type: functional, cell-based
[5] = system: MX1; test: Antiproliferative activity against human MX1 cell line; assay type: functional, cell-based
Outline: (§4)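 Growth inhibition after 72 h continuous exposure. Solid tumour lines were read by sulforhodamine B. Six or seven concentrations per compound were tested in duplicate. IC50 came from median-effect (mass-action law) dose-effect analysis.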

[6] = system: A549; test: Antiproliferative activity against human A549 cell line; assay type: functional, cell-based; outline: as §4
[7] = system: HCT-116; test: Antiproliferative activity against human HCT116 cell line; assay type: functional, cell-based; outline: as §4
[8] = system: CCRF-CEM; test: Antiproliferative activity against human taxol resistant CCRF-CEM cell line; assay type: functional, cell-based; outline: as §3
[9] = system: Mus musculus; test: Toxicity against nude mouse xenografted with human MX1 cell line assessed as weight loss at 4 mg/kg, iv after 17 days; assay type: functional; outline: as §2
[10] = system: MX1; test: Antitumor activity against human MX1 cell line xenografted in nude mouse at 4 mg/kg, iv after 19 days; assay type: functional; outline: as §1
[11] = system: Mus musculus; test: Toxicity against nude mouse xenografted with human MX1 cell line assessed as weight loss at 10 mg/kg, iv after 19 days; assay type: functional
[12] = system: Mus musculus; test: Toxicity against nude mouse xenografted with human MX1 cell line assessed as weight loss at 10 mg/kg, iv after 13 days; assay type: functional; outline: as §2
[13] = system: MX1; test: Antitumor activity against human MX1 cell line xenografted in nude mouse at 10 mg/kg, iv after 15 days; assay type: functional; outline: as §1
[14] = system: Mus musculus; test: Toxicity against nude mouse xenografted with human MX1 cell line assessed as weight loss at 10 mg/kg, iv after 17 days; assay type: functional
[15] = system: Mus musculus; test: Toxicity against nude mouse xenografted with human MX1 cell line assessed as weight loss at 2 mg/kg, iv after 12 days; assay type: functional; outline: as §2
[16] = system: Mus musculus; test: Toxicity against nude mouse xenografted with human MX1 cell line assessed as weight loss at 1.5 mg/kg, iv after 14 days; assay type: functional; outline: as §2
[17] = system: MX1; test: Antitumor activity against human MX1 cell line xenografted in nude mouse at 1.5 mg/kg, iv after 14 days; assay type: functional; outline: as §1

SMILES	Activity [1]	Activity [2]	pIC50 [3]	pIC50 [4]	pIC50 [5]	pIC50 [6]	pIC50 [7]	pIC50 [8]	Activity [9]	Activity [10]	Activity [11]	Activity [12]	Activity [13]	Activity [14]	Activity [15]	Activity [16]	Activity [17]
COc1cc(N)cc(Nc2c3ccccc3nc3c(OCCCCN(CCCl)CCCl)cccc23)c1	77%	8%	7.29	8.38	8.25	7.72	7.86	7.36									
ClCCN(CCCl)CCOc1cccc2cc3ccccc3nc12			6.79	7.42	7.15	6.86	7.02	6.93									
OCc1cc(O)cc(Nc2c3ccccc3nc3c(OCCCCN(CCCl)CCCl)cccc23)c1			6.47	8.23	8.14	7.60	8.04	6.93									
Cc1cc(N)cc(Nc2c3ccccc3nc3c(OCCN(CCCl)CCCl)cccc23)c1			7.73	8.39	7.66	7.35	7.63	7.66	15%	79%							
COc1cc(N)cc(Nc2c3ccccc3nc3c(OCCN(CCCl)CCCl)cccc23)c1			7.33	7.92	7.55	7.04	7.27	7.30			10%	15%	96%	10%			
OCc1cc(O)cc(Nc2c3ccccc3nc3c(OCCN(CCCl)CCCl)cccc23)c1			6.82	8.16	7.24	6.97	6.90	6.86									
CC(=O)O[C@H]1C(=O)[C@@]2(C)[C@H]([C@H](OC(=O)c3ccccc3)[C@]3(O)C[C@H](OC(=O)[C@H](O)[C@@H](NC(=O)c4ccccc4)c4ccccc4)C(C)=C1C3(C)C)[C@]1(OC(C)=O)CO[C@@H]1C[C@@H]2O [PACLITAXEL]			5.76	8.96	7.65	8.68		6.31									
COc1ccc(Nc2c3ccccc3nc3c(OCCCCN(CCCl)CCCl)cccc23)cc1N			7.06	8.23	8.25	7.72	8.08	7.05									
Nc1cc(CO)cc(Nc2c3ccccc3nc3c(OCCCCN(CCCl)CCCl)cccc23)c1			6.95	8.38	8.62	8.28	8.02	7.39									
ClCCN(CCCl)CCCCOc1cccc2cc3ccccc3nc12			6.51	7.29	7.09	6.65	6.93	6.41									
Cc1ccc(N)cc1Nc1c2ccccc2nc2c(OCCN(CCCl)CCCl)cccc12			7.51	8.10	8.15	7.50	8.05	7.33									
ClCCN(CCCl)CCCOc1cccc2cc3ccccc3nc12			6.60	7.45	7.08	6.78	6.87	6.82									
Nc1cc(CO)cc(Nc2c3ccccc3nc3ccccc23)c1						7.33											
Cc1ccc(N)cc1Nc1c2ccccc2nc2c(OCCCCN(CCCl)CCCl)cccc12	20%		7.37	8.37	8.04	7.81	7.87	7.24							21%		
CCOC(=O)Nc1cc(CO)cc(Nc2c3ccccc3nc3c(OCCN(CCCl)CCCl)cccc23)c1			6.64	7.59	7.26	7.03	7.23	6.90									
Cc1cc(N)cc(Nc2c3ccccc3nc3c(OCCCCN(CCCl)CCCl)cccc23)c1			7.26	8.43	8.00	8.05	8.04	7.21								8%	6%
CC[C@]1(O)C[C@@H]2CN(CCc3c([nH]c4ccccc34)[C@@](C(=O)OC)(c3cc4c(cc3OC)N(C)[C@H]3[C@@](O)(C(=O)OC)[C@H](OC(C)=O)[C@]5(CC)C=CCN6CC[C@]43[C@@H]65)C2)C1 [VINBLASTINE]			6.68	9.40	8.70	8.96	9.15	7.54									
COc1ccc(Nc2c3ccccc3nc3c(OCCN(CCCl)CCCl)cccc23)cc1N			7.22	7.91	7.62	6.93	7.32	7.24									
Nc1cc(CO)cc(Nc2c3ccccc3nc3c(OCCN(CCCl)CCCl)cccc23)c1			6.90	8.17	8.18	7.49	8.11	7.20									
